Source: PubChem (The Scripps Research Institute Molecular Screening Center)
ASAP1 inh: inhibitors of human ASAP1 ArfGAP activity. Q9ULH1. ASAP1-stimulated ARF1 GTP hydrolysis, GDP FP detection. inhibition, % at 16.5 µM. hit rate 0.19% among 360,000. AID 624377; in the data active = inhibition above about 25%
HGIII-sPLA2 inh: Blocks human group III sPLA2 activity; hit rate 0.56% among 370,000; Q9NZ20; QFRET BODIPY PC-A2 liposome hydrolysis, fluorescence; inhibition, % at 12.2 µM; AID 743126;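 active = inhibition above mean plus 3 SD of compounds lying within the high and low control bounds, cut at about 19% in these data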
PLC-gamma1 inh: PLC-gamma1 (human) inhibition, primary screen; hit rate 0.84% among 370,000; inhibition, % at 12.2 µM; purified PLC-gamma1, fluorogenic substrate, fluorescence; AID 720700; in the data active = inhibition above about 9.5%
PLCb3 inh: inhibitors of human phospholipase C beta3. hit rate 0.18% among 370,000. inhibition, % at 12.2 µM. Q01970. Purified PLC-beta3, fluorogenic substrate, fluorescence
Target sequence (Q01970 whole entry, looked up): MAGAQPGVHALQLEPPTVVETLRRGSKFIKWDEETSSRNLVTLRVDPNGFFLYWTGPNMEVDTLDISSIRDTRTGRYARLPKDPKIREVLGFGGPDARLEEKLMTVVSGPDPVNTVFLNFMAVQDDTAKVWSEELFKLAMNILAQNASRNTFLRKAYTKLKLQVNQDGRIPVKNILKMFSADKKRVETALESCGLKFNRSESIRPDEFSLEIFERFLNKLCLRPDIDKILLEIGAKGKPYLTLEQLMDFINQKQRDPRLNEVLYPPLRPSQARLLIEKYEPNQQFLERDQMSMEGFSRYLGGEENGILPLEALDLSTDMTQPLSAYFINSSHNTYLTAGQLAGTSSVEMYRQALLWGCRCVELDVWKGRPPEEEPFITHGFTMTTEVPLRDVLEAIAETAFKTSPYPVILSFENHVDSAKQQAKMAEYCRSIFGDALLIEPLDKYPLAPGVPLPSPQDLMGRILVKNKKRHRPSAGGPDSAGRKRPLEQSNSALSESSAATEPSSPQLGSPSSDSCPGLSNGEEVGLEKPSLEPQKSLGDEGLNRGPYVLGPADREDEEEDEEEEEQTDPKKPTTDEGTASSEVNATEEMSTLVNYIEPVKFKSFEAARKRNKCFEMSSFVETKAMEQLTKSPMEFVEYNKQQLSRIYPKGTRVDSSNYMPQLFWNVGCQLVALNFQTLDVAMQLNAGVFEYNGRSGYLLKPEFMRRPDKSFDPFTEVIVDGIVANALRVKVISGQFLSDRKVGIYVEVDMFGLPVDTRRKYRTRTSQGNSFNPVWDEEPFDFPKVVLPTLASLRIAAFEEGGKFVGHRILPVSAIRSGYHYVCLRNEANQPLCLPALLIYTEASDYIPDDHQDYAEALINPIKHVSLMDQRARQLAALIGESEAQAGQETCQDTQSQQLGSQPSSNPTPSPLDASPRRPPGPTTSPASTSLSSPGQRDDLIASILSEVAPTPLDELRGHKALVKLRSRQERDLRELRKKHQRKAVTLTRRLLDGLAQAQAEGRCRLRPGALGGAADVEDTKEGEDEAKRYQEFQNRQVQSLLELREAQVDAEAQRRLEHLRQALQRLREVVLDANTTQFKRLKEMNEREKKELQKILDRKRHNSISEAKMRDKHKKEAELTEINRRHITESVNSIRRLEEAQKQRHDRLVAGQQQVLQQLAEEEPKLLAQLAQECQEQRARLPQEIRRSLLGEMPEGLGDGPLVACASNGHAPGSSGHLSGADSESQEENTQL
ARFGAP1 inh: rat ARFGAP1 inhibition; Q62848; Arfgap1-stimulated ARF1 GTP hydrolysis, GDP FP detection; inhibition, % at 16.5 µM; hit rate 0.26% among 360,000; AID 651572;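 active = inhibition above a per-plate limit, mean inhibition of low control wells plus 3 SD, cut at about 25% in these data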
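material = rat Arfgap1 catalytic domain, aa 1-136 | also added = human ARF1(Δ1-17)-GTP substrate | compound dosing = one concentration, 16.5 µM, DMSO 1.26% | times = GTP hydrolysis reaction 2 h at 25 °C | measured by = FP, GDP Alexa 633 tracer displaced from anti-GDP antibody, 620/688 nm | evaluation = percent inhibition of Arfgap1-stimulated GTP hydrolysis | replication = single well per compound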
PLCgamma1 ctr: counter-screen for PLC-beta3 inhibitors: inhibitors of human PLC-gamma1 | shares compounds with PLC-gamma1 inh | purified PLC-gamma1, fluorogenic substrate, fluorescence | hit rate 3.1% among 3,300 | AID 743258 | inhibition, % at 12.3 µM; in the data active = inhibition above about 9.5%
PLCb3 confirm: human PLC-beta3 inhibition, confirmation; hit rate 1% among 3,300; shares compounds with PLC-gamma1 inh; inhibition, % at 12.3 µM; purified PLC-beta3, fluorogenic substrate fluorescence; AID 743261
A number is an active result; - = inactive; . = no result given. Hits are enriched below; roughly 1.9% of the tested compounds scored in any of these assays. Cut-off read from the data, not from the text of the source, unless noted: active = inhibition above about 11%; inactive = the rest.

SMILES	ASAP1 inh	HGIII-sPLA2 inh	PLC-gamma1 inh	PLCb3 inh	ARFGAP1 inh	PLCgamma1 ctr	PLCb3 confirm
O=C(Cn1cc(C(=O)c2ccco2)c2ccccc21)NCc1ccco1	-	-	-	-	-	.	.
Cc1nn(-c2ccccc2)c2sc(C(=O)N3CCN(Cc4ccc(F)cc4)CC3)cc12	.	-	-	-	.	.	.
Cc1ccccc1C(=O)NC1CCN(Cc2nnnn2C(C)(C)C)CC1	-	-	-	-	-	.	.
COC(=O)[C@]12C[C@H](CC(=O)NCCC(C)C)C(=O)N(Cc3ccc4c(c3)OCO4)C1=C[C@H](C(C)(C)C)O[C@@H]2C	-	-	-	-	-	.	.
CCOc1ccccc1C(=O)N/N=C/c1cccc2cccnc12	-	-	14.0	-	-	-	-
C[C@@H]1/C=C/CC(=O)N2[C@H](CC(=O)N[C@@H]1c1ccccc1)C[C@@H](C)[C@H]2c1ccccc1	.	-	-	-	.	.	.
Cc1c(NC(=O)C(C)OC(=O)COc2cccc3c2OC(C)(C)C3)c(=O)n(-c2ccccc2)n1C (stereo not given)	-	-	-	11.2	-	-	-
O=C(Nc1cccc(F)c1)c1ccc(S(=O)(=O)N2CCOCC2)cc1	-	-	10.2	-	-	-	-
CCOC(=O)c1c(C)nc2c(c1-c1cc(OC)c(OC)c(OC)c1)C(=O)c1ccccc1-2	-	-	12	-	-	-	-
COc1ccc(C(=O)Nc2ccc(C)c(S(=O)(=O)N3CCCCCC3)c2)cc1	-	-	11.1	-	-	-	-
Cc1ccc2c(c1)N(C(=O)c1ccco1)C(C)(C)c1ssc(=S)c1-2	-	-	-	-	-	.	.
Cc1cc(C)n(-c2nc3ccccc3c(=O)n2OC2CCCCC2)n1	-	-	-	14.6	-	-	-
C[C@H](O)[C@@H]1C(=O)N2CCc3c([nH]c4cccc(-c5ccccc5)c34)[C@@H]2C[C@@H]1N(C)C(=O)c1ccco1	-	-	-	-	-	.	.
CCOc1ccc(/C=C(\C)C(=O)c2c(C)cc(C)[nH]c2=O)cc1	-	-	12	-	-	-	-
CC(C)(C)C(=O)OCc1cn(-c2ccccc2)nn1	-	-	11.3	-	-	-	-
COc1ccc(NC(C)=O)c([N+](=O)[O-])c1[N+](=O)[O-]	-	-	-	-	-	.	.
Cc1cccc(NC(=S)N2CCC(N(C)CC3CCCO3)CC2)c1 (stereo not given)	-	-	9.7	-	-	-	-
O=S1(=O)c2ccccc2-c2c(nnn2CC2CCCCC2)CN1C1CC1	.	-	-	-	.	.	.
COc1ccc(C(=S)N2CCN(c3ccccc3C)CC2)cc1	-	-	13	-	-	-	-
COc1cc(C=Nn2c(-c3ccc(F)cc3)n[nH]c2=S)ccc1OCc1ccccc1	.	-	-	-	.	.	.
CC(C)CC(=O)OCc1cn(-c2ccccc2)nn1	-	-	14.9	-	-	-	-
Cc1nc(NC(=O)C2CC2)sc1C(=O)Nc1ccccc1	-	-	-	-	-	.	.
O=c1ccn([C@@H]2O[C@H](CNCc3ccccc3)[C@@H](O)[C@H]2O)c(=O)[nH]1	-	-	-	-	-	.	.
CN1CC=C(c2ccccc2)N(c2ccc(Br)cc2)C1=O	.	-	-	-	.	.	.
COC(=O)c1c(C)nc2ccccc2c1C(=O)O	-	-	-	-	-	.	.
SMILES	ASAP1 inh	HGIII-sPLA2 inh	PLC-gamma1 inh	PLCb3 inh	ARFGAP1 inh	PLCgamma1 ctr	PLCb3 confirm
CCOC(=O)N1CCN(C(=O)COc2ccccc2Cl)CC1	-	-	9.5	-	-	-	-
O=C(CC1SC(=NC2CCCCC2)NC1=O)Nc1ccccc1 (stereo not given)	-	-	11	-	-	-	-
CCN(CC(=O)Nc1cccc(F)c1)CC(=O)Nc1ccccc1OC	-	-	9.8	-	-	-	-
CC(c1ccc(NC(=O)OC(C)(C)C)cc1)c1cn(C)c2ccccc12 (stereo not given)	.	-	-	-	.	.	.
COC(=O)[C@]12C[C@H](CC(=O)NCc3cccc(C(F)(F)F)c3)C(=O)N(Cc3ccc4c(c3)OCO4)C1=C[C@H](C(C)C)O[C@@H]2C1CC1	.	-	-	-	.	.	.
COc1ccc2ccccc2c1/C=N/Nc1ccc(Cl)c(C(=O)O)c1	-	-	-	-	-	.	.
OC(c1ccccc1)(c1ccccc1)C1CCN(CCCOc2ccc(OC(F)(F)F)cc2)CC1	.	-	-	-	.	.	.
O=C(O)c1cccc(-n2cccc2/C=C2/NC(=O)N(c3ccc(Cl)cc3)C2=O)c1	-	-	22.5	-	-	-	-
O=C(N[C@@H](Cc1cccnc1)C(=O)N1CCC[C@H]1C(=O)NCCc1ccccc1Cl)c1cccs1	-	-	-	-	-	.	.
CN(C)S(=O)(=O)c1ccc(C(=O)NCCSc2ccc(Br)cc2)cc1	-	-	10.4	-	-	-	-
CS(=O)(=O)c1nc(-c2ccc(Br)cc2)n[nH]1	-	-	18	-	-	15	-
CCOC(=O)c1sc(SCC(=O)Nc2ccc(N(C)C)cc2)nc1N	-	-	-	-	-	.	.
Nc1nc(=O)n([C@@H]2CS[C@H](CO)O2)cc1F	.	-	14	14	.	-	-
C=C(C)C(=O)Nc1cccc(C2=NOC3(C2)C[C@H](C(N)=O)N(C(=O)/C=C/C)C3)c1 (stereo not given in full)	-	-	11.5	-	-	-	-
O=C(Nc1nnc(SCC(=O)N2CCOCC2)s1)c1ccccc1Cl	-	-	-	-	-	.	.
COc1ccc(NC(=O)C2C3CCC(C3)C2C(=O)O)cc1OC (stereo not given)	-	-	18	-	-	-	-
COC(=O)[C@]12C[C@H](CC(=O)NCCCCc3ccccc3)C(=O)N(Cc3ccccc3)C1=C[C@H](C(C)C)O[C@@H]2C1CC1	-	-	10	-	-	-	-
CC(O)CN(CCC(N)=O)CCC(N)=O (stereo not given)	-	-	10	-	-	-	-
O=C(Nc1ccccc1N1CCOCC1)c1ccc(S(=O)(=O)NCc2ccco2)cc1	-	-	-	-	-	.	.
CC[C@H]1C=C[C@@H](C(=O)NS(=O)(=O)c2ccc(C)cc2)N(C(C)=O)C1	.	-	41	-	.	38	-
CCCCOCCCNC(=O)C[C@H]1C[C@@]2(C(=O)OC)C(=C[C@H](C3CCCC3)O[C@@H]2C)N(Cc2ccc(Cl)cc2Cl)C1=O	.	-	-	-	.	.	.
CCOc1ccc(-c2cc(C(=O)NC3CCCCC3)[nH]n2)c(C)c1	-	-	-	12	-	-	-
